Source: PubChem (Johns Hopkins Ion Channel Center)
TRPC6 act: mouse TRPC6 channel activators, primary screen, cell-based, HEK293, membrane potential dye | Short transient receptor potential channel 6 (Mus musculus), Q61143 | HEK293-TRPC6 membrane potential dye fluorescence; active compounds read high | B-score at 10 µM | actives 0.13% (n = 310,000) | AID 2550, 2010;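 active = B-score of the integrated fluorescence ratio above library mean plus 3 SD, and starting fluorescence ratio within library mean plus 5 SD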;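 also: higher score means more depolarization so channel activation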
Target sequence (Q61143 whole entry, looked up): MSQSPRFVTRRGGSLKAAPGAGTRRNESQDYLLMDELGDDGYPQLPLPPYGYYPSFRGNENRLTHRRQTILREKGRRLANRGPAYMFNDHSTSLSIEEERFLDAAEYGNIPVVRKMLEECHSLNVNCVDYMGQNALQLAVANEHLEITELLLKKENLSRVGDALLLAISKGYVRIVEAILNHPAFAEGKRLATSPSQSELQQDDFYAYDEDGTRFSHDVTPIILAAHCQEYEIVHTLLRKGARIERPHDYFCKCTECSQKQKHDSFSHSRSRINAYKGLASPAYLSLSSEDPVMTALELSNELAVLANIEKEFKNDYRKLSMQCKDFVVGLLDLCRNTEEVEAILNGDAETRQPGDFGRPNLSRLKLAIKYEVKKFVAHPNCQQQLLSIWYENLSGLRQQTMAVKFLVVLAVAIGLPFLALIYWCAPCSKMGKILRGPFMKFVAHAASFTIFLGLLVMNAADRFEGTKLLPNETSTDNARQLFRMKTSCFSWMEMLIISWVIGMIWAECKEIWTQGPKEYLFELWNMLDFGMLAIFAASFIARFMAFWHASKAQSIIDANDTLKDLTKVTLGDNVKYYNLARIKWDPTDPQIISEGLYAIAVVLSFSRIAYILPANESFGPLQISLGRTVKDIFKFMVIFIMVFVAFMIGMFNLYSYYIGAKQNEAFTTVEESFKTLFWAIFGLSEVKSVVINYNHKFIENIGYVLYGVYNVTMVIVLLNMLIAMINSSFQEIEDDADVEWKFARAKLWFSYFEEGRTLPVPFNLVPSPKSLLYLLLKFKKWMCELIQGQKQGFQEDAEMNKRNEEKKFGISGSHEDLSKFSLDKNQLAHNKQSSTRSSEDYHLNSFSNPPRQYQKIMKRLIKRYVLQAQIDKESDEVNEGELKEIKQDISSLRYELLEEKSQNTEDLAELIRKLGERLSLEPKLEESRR
TRPC4 potent: positive allosteric modulators of TRPC4, primary screen, cell-based, mouse TRPC4beta, HEK293 mu-opioid, Fluo-4 calcium | B-score at 10 µM | Short transient receptor potential channel 4 (Mus musculus), Q9QUQ5 | AID 2227, 2009 | DAMGO EC20, Fluo-4 Ca2+ flux; active compounds read high | actives 0.42% (n = 310,000);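 active = B-score of calcium response area above 5 SD of library B-scores, with initial fluorescence ratio within 5 SD of library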
TRPC6 inh: mouse TRPC6 channel inhibitors, primary screen, cell-based, HEK293, membrane potential dye; Short transient receptor potential channel 6 (Mus musculus), Q61143; ACh-evoked depolarization; active compounds read low; B-score at 10 µM; actives 1.1% (n = 310,000);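 active = B-score under library mean minus 3 SD, initial fluorescence not abnormally high, positive integrated signal ratio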;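 also: B-score derived from integrated fluorescence ratio over the kinetic read; more negative B-score means stronger inhibition of depolarization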
TRPC4 inh: inhibitors of mouse TRPC4 channel, primary screen, Fluo4 calcium, HEK293 TRPC4beta/mu-opioid cells; Short transient receptor potential channel 4 (Mus musculus), Q9QUQ5; DAMGO-evoked Fluo4 calcium flux; active compounds read low; B-score at 10 µM; actives 0.39% (n = 300,000);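 active = B-score over 3 SD under the library average, no early fluorescence shift, positive overall ratio signal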
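Assay system: TRPC4beta/mu-opioid receptor HEK293 cell line; compound dosing: single concentration per test compound; detection: Fluo4 Ca2+ flux fluorescence; evaluation: per-well B score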
TRPC4 act: activators of mouse TRPC4 channel, primary screen, Fluo4 calcium, HEK293 TRPC4beta/mu-opioid cells. AID 2237, 2010. Fluo4 calcium fluorescence; active compounds read high. Short transient receptor potential channel 4 (Mus musculus), Q9QUQ5. B-score at 10 µM. actives 0.49% (n = 310,000);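 active = B-score above 5 SD of library B-scores, and initial fluorescence ratio not above library mean plus 5 SD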;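 also: positive B-score marks a calcium rise read as TRPC4 activation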
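Assay system: HEK293 cells stably co-expressing mouse TRPC4beta and mu-opioid receptor / Timing: Fluo4 dye loading 45 min at room temperature, 110 s recording / Signal: Fluo4 calcium-sensitive dye fluorescence, kinetic, 1 Hz baseline / Read-out: integrated baseline-normalised fluorescence ratio, converted to per-well B score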
HEK293 TRPC6 ctr: parental HEK293 membrane potential modulation, confirmation, counter-screen for TRPC6 modulator project, cell-based | shares compounds with TRPC6 inh | membrane potential dye fluorescence | membrane potential signal change, % at 10 µM | actives 51% (n = 2,400);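 active = membrane potential signal moves up or down beyond 5 SD from buffer-only wells, on both duplicate plates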
HEK293 MPD ctr 2: second check of TRPC6 modulator effects in parental HEK293 cells; shares compounds with TRPC6 inh; membrane potential dye fluorescence; after compound, maximal acetylcholine stimulation; inhibition, % at 10 µM; actives 14% (n = 2,400);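 active = membrane potential signal drops by more than 5 SD from the mean control signal, in both duplicate plates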
TRPC4/MOR mod: TRPC4 modulation by TRPC6 hit compounds, confirmation, selectivity assay for TRPC6 modulator project, cell-based, HEK293 TRPC4/mu-opioid, membrane potential dye, mouse; percent change from control (negative = decrease, positive = increase), % at 10 µM; actives 69% (n = 2,400); AID 488927, 2010; shares compounds with TRPC6 inh; membrane potential fluorescence;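 active = membrane potential signal moved up or down beyond 5 SD of buffer control wells, in both duplicate plates, actives on both sides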
TRPC4 ctr inh 2: second selectivity test of TRPC6 modulators against mouse TRPC4; shares compounds with TRPC6 inh; AID 488928; inhibition, % at 10 µM; HEK293 TRPC4/mu-opioid, membrane potential dye fluorescence; stimulated with maximal-effect DAMGO; actives 55% (n = 2,400);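 active = drop in membrane potential signal beyond 5 SD of the control wells in both duplicate plates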;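 also: TRPC4 counter screen for TRPC6 hits run under conditions tuned for TRPC6 not TRPC4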
TRPC6 inh conf: mouse TRPC6 channel inhibitors, confirmation, HEK293 cells, membrane potential dye, duplicate; inhibition, % at 10 µM; shares compounds with TRPC6 inh; ACh-evoked depolarization; actives 43% (n = 3,300); AID 488960, 2010;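 active = fluorescence ratio falls more than 5 SD below the full-stimulation control mean, in both duplicate runs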;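 also: integrated fluorescence ratio of peak minus minimum over baseline after agonist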
TRPC6 act conf: mouse TRPC6 channel activators, confirmation, HEK293 cells, membrane potential dye, duplicate | shares compounds with TRPC6 inh | HEK293-TRPC6 membrane potential dye fluorescence, FDSS | activation, % at 10 µM | actives 11% (n = 2,800) | AID 488961, 2010;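 active = ratio signal rise beyond 5 SD above unstimulated control wells' mean, seen in both duplicate runs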
A number is an active result; i = inactive; nt = no result shown. Compounds with a hit are over-represented: about 2.3% of the library has one in this group of screens.

SMILES	TRPC6 act	TRPC4 potent	TRPC6 inh	TRPC4 inh	TRPC4 act	HEK293 TRPC6 ctr	HEK293 MPD ctr 2	TRPC4/MOR mod	TRPC4 ctr inh 2	TRPC6 inh conf	TRPC6 act conf
CN1CCN(C2Cc3cc(F)ccc3Sc3ccc(Cl)cc32)CC1 (stereo not drawn)	i	i	-5.28	i	i	i	i	21.0%	47.0%	48.5%	nt
COc1ccc(OCC(O)COc2ccc(OC)cc2)cc1	i	i	-6.4	i	i	i	i	i	i	66%	nt
CC(C)N=C(NS(=O)(=O)NC(=O)c1ccccc1)c1ccccc1	i	i	i	i	i	nt	nt	nt	nt	nt	nt
CCc1nnc(NC(=O)CSC(=S)N2CCOCC2)s1	i	i	-6.9	i	i	i	i	i	i	i	i
COc1ccc(-n2cc(CNCCCn3ccnc3)c(-c3ccccc3Cl)n2)cc1	i	i	i	i	i	nt	nt	nt	nt	nt	nt
C/C(=N\NC1=NCCN1)c1ccc(Cl)cc1	i	i	i	i	i	nt	nt	nt	nt	nt	nt
Cc1ccc(S(=O)(=O)Nc2cccc(NC(=O)CN3CCCCC3)c2)cc1	i	i	i	i	i	nt	nt	nt	nt	nt	nt
Cc1ccc(-n2nc3c(c2NC(=O)c2c(-c4ccccc4Cl)noc2C)CS(=O)(=O)C3)c(C)c1	i	i	-5.47	i	i	100.0%	i	24.0%	i	i	nt
O=C(C1CCN(Cc2ccc(F)cc2)CC1)N1CCN(C/C=C/c2ccccc2)CC1	i	i	i	i	i	nt	nt	nt	nt	nt	nt
Cc1ccc(-c2csc(=Nc3cccnc3)n2CCCn2ccnc2)cc1C	i	i	-5.4	i	i	106%	i	15%	65%	44%	nt
O=C(CCCN1C(=O)c2cccnc2Oc2ccc(Cl)cc21)N1CCCCC1	i	i	i	i	i	nt	nt	nt	nt	nt	nt
CCOCCCNC(=S)Nc1ccc2nc(N3CCCC3)cc(C)c2c1	i	i	-5.6	i	i	-138%	i	-26%	40%	44%	i
COc1ccc2c(c1)c(C(=O)CN1CCN(Cc3ccccc3)CC1)c(C)n2C	i	i	-5.3	i	i	i	i	-14%	60%	i	i
O=C(COc1ccccc1)NCC(c1ccco1)N1CCN(c2ccccc2F)CC1 (stereo not drawn)	i	i	-5.9	i	i	141%	i	32%	46%	64%	nt
COc1ccc(Nc2nc(-c3ccccc3)nc3ccccc23)c(OC)c1	i	i	i	i	i	nt	nt	nt	nt	nt	nt
O=C(Nc1cccc(-c2ccc(N3CCCCC3)nn2)c1)c1ccco1	i	i	i	i	i	nt	nt	nt	nt	nt	nt
CCCCN(C(=O)c1ccc(NC(=O)C(C)C)cc1)c1ccccc1	i	i	i	i	i	nt	nt	nt	nt	nt	nt
COc1cc2[nH]c(C(=O)N3CCc4ccccc43)cc2c(OC)c1OC	i	i	i	i	i	nt	nt	nt	nt	nt	nt
COCCNc1cc(C)nc2cc(-c3ccc(C)cc3)nn12	i	i	i	i	i	nt	nt	nt	nt	nt	nt
COc1ccc(CNc2nc3ccccc3n2CCN2CCCCC2)cc1	i	i	i	i	i	nt	nt	nt	nt	nt	nt
C/C(=N\NC(=O)c1c(C)nc2ccccn12)c1ccco1	i	i	-5.7	i	i	-309%	i	-60%	36%	50%	i
CC(=O)Nc1ccc(S(=O)(=O)N2CCN=C2SCc2ccc([N+](=O)[O-])cc2)cc1	i	i	i	i	i	nt	nt	nt	nt	nt	nt
COc1cccc(C(=O)NCCCNC(=O)c2cccc(OC)c2)c1	i	i	i	i	i	nt	nt	nt	nt	nt	nt
CCOC(=O)c1c(NC(=O)c2cccc(N3C(=O)CCC3=O)c2)sc2c1CCN(CC)C2	i	i	-6.3	i	i	i	i	i	28%	i	i
COC(=O)c1ccc(S(=O)(=O)N2CCCCCC2)n1C	i	i	-5.43	i	i	i	i	7.5%	i	i	i
SMILES	TRPC6 act	TRPC4 potent	TRPC6 inh	TRPC4 inh	TRPC4 act	HEK293 TRPC6 ctr	HEK293 MPD ctr 2	TRPC4/MOR mod	TRPC4 ctr inh 2	TRPC6 inh conf	TRPC6 act conf
CCCCCCN1C=CC=C/C1=C/C=C(C#N)C#N	26	i	i	i	i	370%	i	102%	i	i	118%
O=c1[nH]c(C2CCN(S(=O)(=O)c3ccc4c(c3)OCCO4)CC2)nc2c1nnn2Cc1ccc(F)cc1	i	i	i	i	i	nt	nt	nt	nt	nt	nt
Cc1cc(N)n(-c2ccccn2)n1	i	i	i	i	i	nt	nt	nt	nt	nt	nt
COc1ccc(NC(=O)c2c(N)no[n+]2[O-])cc1	i	i	i	i	i	nt	nt	nt	nt	nt	nt
Nc1c2c(nc3sc4c(c13)CCCC4)CCCCCC2	i	i	i	i	i	nt	nt	nt	nt	nt	nt
CCOCCCN(CCC#N)C(=O)C1CCN(S(=O)(=O)c2ccc(-n3cnnn3)cc2)CC1	i	i	i	i	i	nt	nt	nt	nt	nt	nt
COCCCNc1cc(C)nc2ccccc12	i	i	-7.4	-6	i	-264%	i	-50%	63%	i	i
Cc1cccc2sc(N(CCCN(C)C)C(=O)c3cc4ccccc4oc3=O)nc12	i	i	i	i	i	nt	nt	nt	nt	nt	nt
Cc1nnc(C)c2c(C)n(-c3ccccc3)c(C)c12	i	i	-5	i	i	-127%	i	-22%	50%	45%	i
